According to ChEMBL document CHEMBL1926518, “Synthesis of macrolones with central piperazine ring in the linker and its influence on antibacterial activity” (2011):
Converted amounts (≈) assume the structure as drawn.

Key:
Type in all cases: functional
Staphylococcus aureus [1] = experiment: Antibacterial activity against erythromycin-sensitive Staphylococcus aureus ATCC 13709 by broth microdilution technique
Procedure, shortened: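 MIC by broth microdilution per CLSI guidelines with doubling dilutions of compounds. Before testing, staphylococci were grown on Mueller–Hinton agar. Values reported in µg/mL.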

Streptococcus pneumoniae [2] = experiment: Antibacterial activity against erythromycin-sensitive Streptococcus pneumoniae SP030 by broth microdilution technique
Procedure, shortened: (§1)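 Streptococcal MICs by CLSI broth microdilution with doubling dilutions, but with 5% horse serum in the medium in place of lysed blood. Before testing, strains were grown on Columbia agar with 5% sheep blood. Values reported in µg/mL.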

Streptococcus pyogenes [3] = experiment: Antibacterial activity against erythromycin-sensitive Streptococcus pyogenes 3565 by broth microdilution technique; procedure, shortened: as §1
Staphylococcus aureus [4] = experiment: Antibacterial activity against inducible macrolide, licosamide and streptogramin-resistant Staphylococcus aureus 90256/97 by broth microdilution technique
Procedure, shortened: (§2)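 MICs were determined by CLSI broth microdilution, with double dilutions of compound. Staphylococci were grown on Mueller–Hinton agar before testing. Results are given in µg/mL.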

Streptococcus pneumoniae [5] = experiment: Antibacterial activity against inducible macrolide-resistant, constitutive licosamide and streptogramin-resistant Streptococcus pneumoniae 134 GR-Micro by broth microdilution technique
Procedure, shortened: (§3)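 MICs were determined by CLSI broth microdilution, with double dilutions of compound. In the streptococcal medium, 5% horse serum replaced lysed blood. Streptococci were grown on Columbia agar with 5% sheep blood before testing. Results are given in µg/mL.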

Streptococcus pyogenes [6] = experiment: Antibacterial activity against inducible macrolide, licosamide and streptogramin-resistant Streptococcus pyogenes Finland 11 by broth microdilution technique; procedure, shortened: as §3
Staphylococcus aureus [7] = experiment: Antibacterial activity against constitutive macrolide, licosamide and streptogramin-resistant Staphylococcus aureus PK2 by broth microdilution technique; procedure, shortened: as §2
Streptococcus pneumoniae [8] = experiment: Antibacterial activity against constitutive macrolide, licosamide and streptogramin-resistant Streptococcus pneumoniae 58 Spain by broth microdilution technique; procedure, shortened: as §3
Streptococcus pyogenes [9] = experiment: Antibacterial activity against constitutive macrolide, licosamide and streptogramin-resistant Streptococcus pyogenes 166 GR-Micro by broth microdilution technique; procedure, shortened: as §3
Staphylococcus aureus [10] = experiment: Antibacterial activity against efflux-mediated macrolide-resistant Staphylococcus aureus PK1 by broth microdilution technique; procedure, shortened: as §2
Streptococcus pneumoniae [11] = experiment: Antibacterial activity against efflux-mediated macrolide-resistant Streptococcus pneumoniae Ci137 by broth microdilution technique; procedure, shortened: as §3
Streptococcus pyogenes [12] = experiment: Antibacterial activity against efflux-mediated macrolide-resistant Streptococcus pyogenes 3 Finland by broth microdilution technique; procedure, shortened: as §3
Haemophilus influenzae = experiment: Antibacterial activity against Haemophilus influenzae ATCC 49247 by broth microdilution technique
Procedure, shortened: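 MIC by broth microdilution per CLSI guidelines with doubling dilutions of compounds. Before testing, organisms were grown on Mueller-Hinton chocolate agar. Values reported in µg/mL.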

Moraxella catarrhalis = experiment: Antibacterial activity against Moraxella catarrhalis ATCC 23246 by broth microdilution technique
Procedure, shortened: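 MIC by broth microdilution per CLSI guidelines with doubling dilutions of compounds. Before testing, organisms were grown on Columbia agar with 5% sheep blood. Values reported in µg/mL.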

Structure (SMILES) | MIC (Staphylococcus aureus [1]) [µg/mL] | MIC (Streptococcus pneumoniae [2]) [µg/mL] | MIC (Streptococcus pyogenes [3]) [µg/mL] | MIC (Staphylococcus aureus [4]) [µg/mL] | MIC (Streptococcus pneumoniae [5]) [µg/mL] | MIC (Streptococcus pyogenes [6]) [µg/mL] | MIC (Staphylococcus aureus [7]) [µg/mL] | MIC (Streptococcus pneumoniae [8]) [µg/mL] | MIC (Streptococcus pyogenes [9]) [µg/mL] | MIC (Staphylococcus aureus [10]) [µg/mL] | MIC (Streptococcus pneumoniae [11]) [µg/mL] | MIC (Streptococcus pyogenes [12]) [µg/mL] | MIC (Haemophilus influenzae) [µg/mL] | MIC (Moraxella catarrhalis) [µg/mL]
CCOC(=O)c1cn(C2CC2)c2ccc(C#CCN3CCNCC3)cc2c1=O | > 64 | > 64 | > 64 | > 64 | > 64 | > 64 | > 64 | > 64 | > 64 | > 64 | > 64 | > 64 | > 64 | > 64
CCOC(=O)c1cn(CC)c2ccc(C#CCN3CCN(CCC(=O)O[C@H]4[C@H](C)O[C@@H](O[C@H]5[C@H](C)[C@@H](O[C@@H]6O[C@H](C)C[C@H](N(C)C)[C@H]6O)[C@](C)(O)C[C@@H](C)CN(C)[C@H](C)[C@@H](OC)[C@](C)(O)[C@@H](CC)OC(=O)[C@@H]5C)C[C@@]4(C)OC)CC3)cc2c1=O | 4 (≈ 3.38 µM) | ≤ 0.125 | ≤ 0.125 | > 64 | 0.5 (≈ 0.422 µM) | 0.25 (≈ 0.211 µM) | > 64 | 1 (≈ 0.844 µM) | 32 (≈ 27 µM) | > 64 | ≤ 0.125 | 1 (≈ 0.844 µM) | 32 (≈ 27 µM) | 8 (≈ 6.75 µM)
CC[C@H]1OC(=O)[C@H](C)[C@@H](O[C@H]2C[C@@](C)(OC)[C@@H](OCCCN3CCN(C/C=C/c4ccc5c(c4)c(=O)c(C(=O)O)cn5CC)CC3)[C@H](C)O2)[C@H](C)[C@@H](O[C@@H]2O[C@H](C)C[C@H](N(C)C)[C@H]2O)[C@](C)(O)C[C@@H](C)CN(C)[C@H](C)[C@@H](O)[C@]1(C)O | 2 (≈ 1.77 µM) | ≤ 0.125 | ≤ 0.125 | > 64 | > 64 | 1 (≈ 0.885 µM) | > 64 | 32 (≈ 28.3 µM) | 64 (≈ 56.6 µM) | 8 (≈ 7.08 µM) | 8 (≈ 7.08 µM) | 4 (≈ 3.54 µM) | 16 (≈ 14.2 µM) | 0.5 (≈ 0.442 µM)
CCOC(=O)c1cn(C2CC2)c2ccc(CCCN3CCN(CCC(=O)O[C@H]4[C@H](C)O[C@@H](O[C@H]5[C@H](C)[C@@H](O[C@@H]6O[C@H](C)C[C@H](N(C)C)[C@H]6O)[C@](C)(O)C[C@@H](C)CN(C)[C@H](C)[C@@H](OC)[C@](C)(O)[C@@H](CC)OC(=O)[C@@H]5C)C[C@@]4(C)OC)CC3)cc2c1=O | 4 (≈ 3.33 µM) | ≤ 0.125 | ≤ 0.125 | > 64 | > 64 | 0.25 (≈ 0.208 µM) | > 64 | 32 (≈ 26.7 µM) | 32 (≈ 26.7 µM) | > 64 | ≤ 0.125 | 1 (≈ 0.833 µM) | 16 (≈ 13.3 µM) | 
CCOC(=O)c1cn(C2CC2)c2ccc(C#CCN3CCN(C(=O)OC(C)(C)C)CC3)cc2c1=O | > 64 | > 64 | > 64 | > 64 | > 64 | > 64 | > 64 | > 64 | > 64 | > 64 | > 64 | > 64 | > 64 | > 64
CCOC(=O)c1cn(CC)c2ccc(CCCN3CCN(CCC(=O)O[C@H]4[C@H](C)O[C@@H](O[C@H]5[C@H](C)[C@@H](O[C@@H]6O[C@H](C)C[C@H](N(C)C)[C@H]6O)[C@](C)(O)C[C@@H](C)CN(C)[C@H](C)[C@@H](O)[C@](C)(O)[C@@H](CC)OC(=O)[C@@H]5C)C[C@@]4(C)OC)CC3)cc2c1=O | 1 (≈ 0.851 µM) | ≤ 0.125 | ≤ 0.125 | > 64 | ≤ 0.125 | ≤ 0.125 | > 64 | ≤ 0.125 | 32 (≈ 27.2 µM) | 64 (≈ 54.5 µM) | ≤ 0.125 | 0.5 (≈ 0.426 µM) | 2 (≈ 1.7 µM) | 0.25 (≈ 0.213 µM)
CCOC(=O)c1cn(CC)c2ccc(C#CCN3CCNCC3)cc2c1=O | > 64 | > 64 | > 64 | > 64 | > 64 | > 64 | > 64 | > 64 | > 64 | > 64 | > 64 | > 64 | > 64 | > 64
